Experiments:
[1] = test system: L-DOPA-induced abnormal involuntary movements; details: rodents; ref Giorgi et al., 2008; Picconi et al., 2011; cited from earlier work
PDE 9, 10, and 11 = details: cited from earlier work
PDE 5 and 6 = details: cited from earlier work
[2] = Plasma pharmacokinetics in awake macaques; format: in vivo, Macaca Mulatta and Fascicularis; details: suboptimal L-DOPA + PDE9i 5 mg/kg vs PDE9i vehicle
In short: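 Two awake, chair-trained MPTP-parkinsonian macaques from the behavioural cohort were restrained unsedated. Test compound (s.c., 5 mg/kg, or 0 mg/kg vehicle) was given with each animal's sub-optimal s.c. L-DOPA methyl ester/benserazide dose. Saphenous vascular-port blood was drawn pre-injection and at 60, 120 and 180 min. Each treatment was given twice, and samples were processed in duplicate. Plasma was stored at −80°C for LC/MS.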

[3] = test system: MPTP-treated parkinsonian macaques; test: PDE9i - L-DOPA co-administration trial in MPTP parkinsonian macaques; format: in vivo, Macaca Mulatta and Fascicularis; details: L-DOPA suboptimal dose s.c. alone, typical average
[4] = test system: MPTP-treated parkinsonian macaques; test: L-Dopa responses of the parkinsonian macaques; format: in vivo, Macaca Mulatta and Fascicularis

SMILES | L-DOPA-induced abnormal involuntary movements [1] | affinity for PDE 9, 10, and 11 (PDE 9, 10, and 11) | affinity for PDE 5 and 6 (PDE 5 and 6) | plasma levels of L-DOPA with PDE9i addition [2] | response duration ("on" state) [3] | LID (dyskinesia score at peak-dose effect of L-dopa) ([4]; monkey 1, scale 0 to 27) | MDS ON (motor disability score at the peak-dose effect of L-dopa) ([4]; monkey 1, scale 0 to 39, MDS OFF 17) | LID (dyskinesia score at peak-dose effect of L-dopa) ([4]; monkey 2, scale 0 to 27) | MDS ON (motor disability score at the peak-dose effect of L-dopa) ([4]; monkey 2, scale 0 to 39, MDS OFF 17) | LID (dyskinesia score at peak-dose effect of L-dopa) ([4]; monkey 3, scale 0 to 27) | MDS ON (motor disability score at the peak-dose effect of L-dopa) ([4]; monkey 3, scale 0 to 39, MDS OFF 19) | LID (dyskinesia score at peak-dose effect of L-dopa) ([4]; monkey 4, scale 0 to 27) | MDS ON (motor disability score at the peak-dose effect of L-dopa) ([4]; monkey 4, scale 0 to 39, MDS OFF 22) | LID (dyskinesia score at peak-dose effect of L-dopa) ([4]; monkey 5, scale 0 to 27) | MDS ON (motor disability score at the peak-dose effect of L-dopa) ([4]; monkey 5, scale 0 to 39, MDS OFF 23) | LID (dyskinesia score at peak-dose effect of L-dopa) ([4]; monkey 6, scale 0 to 27) | MDS ON (motor disability score at the peak-dose effect of L-dopa) ([4]; monkey 6, scale 0 to 39, MDS OFF 23.5)
CCCOc1ccccc1-c1nc2nn[nH]c2c(=O)[nH]1 [zaprinast] | reduction of L-DOPA-induced abnormal involuntary movements | weak | moderate | – | – | – | – | – | – | – | – | – | – | – | – | – | –
N[C@@H](Cc1ccc(O)c(O)c1)C(=O)O [L-DOPA] | – | – | – | remained unchanged | ~100 min | 13 | 1.5 | 11.5 | 1.5 | 10 | 3.5 | 9 | 4.5 | 7 | 8.5 | 11 | 3.5

— article PMC11698471 (Neuropharmacology, 2022)
